# In ChEMBL document CHEMBL3526015, “Metabolism of the c-Fos/activator protein-1 inhibitor T-5224 by multiple human UDP-glucuronosyltransferase isoforms” (Drug Metab Dispos, 2011):
# Columns and labels:
# [1] = target: T1, UDP-glucuronosyltransferase 1A3 (Homo sapiens, UniProt P35503); test: Substrate inhibition of human UGT1A3-mediated T-5224 hydroxyl O-glucuronide formation after 10 to 60 mins in presence of UDP-glucuronic acid by HPLC method; format: ADME
# T1 sequence (P35503 whole entry): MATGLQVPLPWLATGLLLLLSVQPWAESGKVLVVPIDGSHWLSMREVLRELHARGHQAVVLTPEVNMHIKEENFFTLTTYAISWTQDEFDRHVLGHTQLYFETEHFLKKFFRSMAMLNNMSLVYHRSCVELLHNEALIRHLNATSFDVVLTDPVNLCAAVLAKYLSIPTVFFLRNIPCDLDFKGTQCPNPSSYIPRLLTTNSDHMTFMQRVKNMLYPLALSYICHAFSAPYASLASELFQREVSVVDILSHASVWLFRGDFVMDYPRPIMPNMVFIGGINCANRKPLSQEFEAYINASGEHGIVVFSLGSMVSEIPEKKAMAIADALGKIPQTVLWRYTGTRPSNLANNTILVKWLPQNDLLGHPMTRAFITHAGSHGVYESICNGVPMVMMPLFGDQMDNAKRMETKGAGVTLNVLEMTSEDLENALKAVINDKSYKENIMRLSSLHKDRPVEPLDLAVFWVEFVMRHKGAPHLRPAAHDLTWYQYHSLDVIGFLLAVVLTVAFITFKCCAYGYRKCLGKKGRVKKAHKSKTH
# Method in brief: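 Recombinant human UGT1A1, UGT1A3 or UGT1A8 from baculovirus-infected insect cells (0.1 mg protein/mL) in 50 mM Tris-HCl pH 7.5, 8 mM MgCl2, alamethicin, 2% DMSO. T-5224 at 1–50 μM with 2 mM UDPGA for 60 min at 37°C. HPLC with UV at 290 nm. Triplicates fitted to a substrate-inhibition model. kcat uses UGT content quantified by immunoblot against recombinant UGT1A1/UGT2B4 standards.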
# Liver microsome = test: Substrate inhibition of T-5224 hydroxyl O-glucuronide formation in human liver microsomes after 10 to 60 mins by HPLC method
# Method in brief: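 Pooled liver (0.5 mg protein/mL) or intestinal (0.25 mg protein/mL) microsomes in 50 mM Tris-HCl pH 7.5, 8 mM MgCl2, alamethicin, 2% DMSO. T-5224 at 1–50 μM, 5 min preincubation at 37°C, started with 2 mM UDPGA. Incubated 10 min, or 20 min for intestinal microsomes at 1–5 μM. Acetonitrile stop, glucuronides by HPLC at 290 nm. Triplicates fitted to a substrate-inhibition model.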
# [2] = target: T1, UDP-glucuronosyltransferase 1A3; test: Drug metabolism assessed as Vmax/Km ratio for human UGT1A3-mediated T-5224 acyl O-glucuronide formation per mg protein after 10 to 60 mins in presence of UDP-glucuronic acid by HPLC method; format: ADME; conditions: recombinant enzyme
# Method in brief: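 Kinetics used recombinant UGT1A1, 1A3 or 1A8 (0.1 mg protein/mL) with T-5224 at 1–50 μM, 2 mM UDPGA and 60 min at 37°C, in triplicate. G2/G3 were measured by HPLC at 290 nm and fitted to a substrate-inhibition model (Vmax, Km, Ksi). UGT content was quantified by immunoblot, and kcat = Vmax/E0 was derived from it.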
# [3] = target: T2, UDP-glucuronosyltransferase 1A8 (Homo sapiens, UniProt Q9HAW9); test: Drug metabolism assessed as human UGT1A8-mediated T-5224 hydroxyl O-glucuronide formation at 5 to 50 uM after 60 mins in presence of UDP-glucuronic acid by HPLC method; format: ADME; conditions: recombinant enzyme, 1 h
# T2 sequence (Q9HAW9 whole entry): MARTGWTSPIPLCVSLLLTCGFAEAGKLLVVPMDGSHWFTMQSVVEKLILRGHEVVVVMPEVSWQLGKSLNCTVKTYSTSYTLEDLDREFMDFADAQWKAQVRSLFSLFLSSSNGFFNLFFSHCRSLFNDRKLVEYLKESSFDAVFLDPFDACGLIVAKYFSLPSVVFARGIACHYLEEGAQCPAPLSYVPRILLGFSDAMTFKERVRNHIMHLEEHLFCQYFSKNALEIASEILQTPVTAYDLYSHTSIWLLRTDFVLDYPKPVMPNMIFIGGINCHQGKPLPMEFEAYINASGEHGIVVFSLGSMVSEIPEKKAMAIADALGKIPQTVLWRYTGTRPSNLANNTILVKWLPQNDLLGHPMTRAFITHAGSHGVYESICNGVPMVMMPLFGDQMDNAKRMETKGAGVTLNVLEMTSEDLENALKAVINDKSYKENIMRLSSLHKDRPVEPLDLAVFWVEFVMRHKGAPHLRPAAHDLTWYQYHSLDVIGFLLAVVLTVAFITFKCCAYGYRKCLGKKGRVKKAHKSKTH
# Cytochrome P450 2B6 = target: T3, Cytochrome P450 2B6 (Homo sapiens, UniProt P20813); test: Drug metabolism assessed as human CYP2B6-mediated metabolite formation at 2 uM after 30 mins by HPLC method; format: ADME; conditions: recombinant enzyme, 0.5 h
# T3 sequence (P20813 whole entry): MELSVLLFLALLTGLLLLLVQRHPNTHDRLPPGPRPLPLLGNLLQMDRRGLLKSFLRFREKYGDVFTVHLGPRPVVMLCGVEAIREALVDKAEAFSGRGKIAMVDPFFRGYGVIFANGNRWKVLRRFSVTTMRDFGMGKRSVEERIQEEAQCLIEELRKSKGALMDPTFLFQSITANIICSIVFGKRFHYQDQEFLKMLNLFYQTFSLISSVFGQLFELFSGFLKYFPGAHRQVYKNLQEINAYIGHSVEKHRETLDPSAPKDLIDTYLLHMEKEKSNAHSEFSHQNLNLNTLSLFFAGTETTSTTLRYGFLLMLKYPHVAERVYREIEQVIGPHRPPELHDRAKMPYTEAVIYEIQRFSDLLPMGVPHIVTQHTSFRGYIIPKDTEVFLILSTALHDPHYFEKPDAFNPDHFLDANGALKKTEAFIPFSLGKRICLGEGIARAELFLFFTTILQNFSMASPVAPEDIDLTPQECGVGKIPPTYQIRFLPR
# Method in brief: (§1)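 Each recombinant human P450 was used at 50 pmol/mL with an NADPH-generating system and 2 μM 14C-T-5224 (0.5% DMSO final). Buffer was 100 mM Tris-HCl pH 7.5, except 100 mM potassium phosphate pH 7.4 for CYP2A6 and CYP2C9*1. Incubation ran 30 min at 37°C and was stopped with acetonitrile/methanol. Radioactive metabolite peaks were detected by C18 HPLC.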
# Cytochrome P450 3A4 = Cytochrome P450 3A4 (Homo sapiens, UniProt P08684); test: Drug metabolism assessed as human CYP3A4-mediated metabolite formation at 2 uM after 30 mins by HPLC method; format: ADME; conditions: recombinant enzyme, 0.5 h; method in brief: as §1
# Sequence of Cytochrome P450 3A4 (P08684 whole entry): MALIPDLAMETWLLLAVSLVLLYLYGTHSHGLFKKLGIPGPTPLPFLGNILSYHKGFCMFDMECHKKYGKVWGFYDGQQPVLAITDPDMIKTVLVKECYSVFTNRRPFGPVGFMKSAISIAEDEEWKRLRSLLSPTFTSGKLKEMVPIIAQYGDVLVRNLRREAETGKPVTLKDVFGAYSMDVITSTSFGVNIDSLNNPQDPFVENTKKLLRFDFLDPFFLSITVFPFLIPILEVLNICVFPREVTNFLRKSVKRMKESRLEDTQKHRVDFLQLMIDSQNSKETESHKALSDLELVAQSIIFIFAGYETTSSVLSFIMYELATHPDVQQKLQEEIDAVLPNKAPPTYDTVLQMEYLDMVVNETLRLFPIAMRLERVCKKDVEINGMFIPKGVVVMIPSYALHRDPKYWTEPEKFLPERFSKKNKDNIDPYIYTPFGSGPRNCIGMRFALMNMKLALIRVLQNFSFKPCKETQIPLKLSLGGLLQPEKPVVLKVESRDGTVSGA
smiles,measurement,setting,value
O=C(O)CCc1cc(C(=O)c2ccc(OC3CCCC3)cc2O)ccc1OCc1ccc2c(O)noc2c1,Ki,[1],2.55 µM
same,Ki,Liver microsome,27 µM
same,Vmax/Km,[2],15.5 µL/min
same,Drug metabolism,[3],metabolite_detected
same,Drug metabolism,Cytochrome P450 2B6,metabolite_not_detected
same,Drug metabolism,Cytochrome P450 3A4,metabolite_not_detected
